Results pooled from the literature.
Compare with care: the assays were run in different laboratories.
Organism: Mycolicibacterium smegmatis
Effect on: microbial growth

| SMILES | method | strain | time | MIC |
| --- | --- | --- | --- | --- |
| CC(C)=CCC/C(C)=C/CNCCOC(C)(C)C | – | – | – | 50 µg/mL |
| C/C(=N\NC(=N)N)c1cccc(/C(C)=N/NC(=N)N)c1 | – | MC2155 | – | 15.6 to 31.3 µM |
| CC[C@@H](CO)NCCN[C@@H](CC)CO | resazurin | ATCC607 | 72 h | 0.39 µg/mL |
| CC(C)=CCC/C(C)=C/C[N+](C)(C)CCOC1C2CC3CC(C2)CC1C3.[I-] (stereo not shown) | – | – | – | 12 µg/mL |
| CC(C)CC=CC=CC(=O)NC(CC(N)=O)C(=O)NC1C(=O)NC(c2ccc(O)cc2)C(=O)NC(CCCN)C(=O)NC(C(C)O)C(=O)NC(c2ccc(O)cc2)C(=O)NC(c2ccc(O)cc2)C(=O)NC(C(C)O)C(=O)NC(Cc2ccccc2)C(=O)NC(CCCN)C(=O)NC(c2ccc(OC3OC(CO)C(O)C(O)C3OC3OC(CO)C(O)C(O)C3O)cc2)C(=O)NC(C(C)O)C(=O)NC(c2ccc(O)cc2)C(=O)NCC(=O)NC(CC(C)C)C(=O)NC(C)C(=O)NC(c2ccc(O)c(Cl)c2)C(=O)OC1C(N)=O (stereo not shown) | resazurin | ATCC607 | 72 h | 3.25 µg/mL |
| CCC(C)(C)C(=O)Oc1ccccc1C(=O)Nc1ncc([N+](=O)[O-])s1 | agar dilution | MC^2155 | – | > 25 µM |
| COC1C(C(OC2OC(C(=O)NC3CCCCNC3=O)=CC(O)C2O)C(N)=O)OC(n2ccc(=O)[nH]c2=O)C1OC (stereo not shown) | broth dilution | ATCC607 | – | > 200 µg/mL |
| CC1(C)S[C@@H]2[C@H](NC(=O)[C@H](N)c3ccccc3)C(=O)N2[C@H]1C(=O)O | resazurin | MC^2155 | 24 h | 50 µg/mL |
| NNC(=O)c1ccncc1 | agar dilution | – | – | 12.5 µg/mL |
| CNC(C)C1CCC(N)C(OC2C(N)CC(N)C(OC3OCC(C)(O)C(NC)C3O)C2O)O1 (stereo not shown) | broth dilution | – | 72 h | 1 µg/mL |
| CN[C@H](CC(C)C)C(=O)N[C@H]1C(=O)N[C@@H](CC(N)=O)C(=O)N[C@H]2C(=O)N[C@H]3C(=O)N[C@H](C(=O)N[C@H](C(=O)O)c4cc(O)cc(O)c4-c4cc3ccc4O)[C@H](O)c3ccc(c(Cl)c3)Oc3cc2cc(c3O[C@@H]2O[C@H](CO)[C@@H](O)[C@H](O)[C@H]2O[C@H]2C[C@](C)(N)[C@H](O)[C@H](C)O2)Oc2ccc(cc2Cl)[C@H]1O | resazurin | ATCC607 | 72 h | 3.12 µg/mL |
| CC(C)=CCC/C(C)=C/CNCCOc1ccccc1 | – | – | – | 12 µg/mL |
| NNC(=O)c1ccncc1 | – | – | – | 1 µg/mL |
| O=C(Nc1ccc2c(c1)OC(F)(F)O2)Nc1ccc(Cl)c(C(F)(F)F)c1 | – | MC2155 | – | 6 µM |
| CC(C)=CCC/C(C)=C/COCCNC1C2CC3CC(C2)CC1C3 (stereo not shown) | – | – | – | 6.2 µg/mL |
| COc1nc2ccc(Br)cc2cc1[C@@H](c1ccccc1)[C@@](O)(CCN(C)C)c1cccc2ccccc12 | – | – | – | 0.03 µg/mL |
| NNC(=O)c1ccncc1 | broth dilution | ATCC607 | – | > 200 µg/mL |
| CO[C@H]1/C=C/O[C@@]2(C)Oc3c(C)c(O)c4c(O)c(c(/C=N/N5CCN(C)CC5)c(O)c4c3C2=O)NC(=O)/C(C)=C\C=C\[C@H](C)[C@H](O)[C@@H](C)[C@@H](O)[C@@H](C)[C@H](OC(C)=O)[C@@H]1C | broth dilution | – | – | 162 µM |
| Nc1ccc(C(=O)O)c(O)c1 | broth dilution | MC^2155 | – | 1.25 µg/mL |
